Data published in ChEMBL document CHEMBL1153726, “Synthesis and anticancer activity of sclerophytin-inspired hydroisobenzofurans” (Bioorg Med Chem Lett, 2009).

Experiments:
OVCAR-4 = assay: Growth inhibition of human OVCAR4 cells at 10 nM after 96 hrs by MTT assay; assay type: functional; design: scale not given: the % may be the effect or the level left
A549 = assay: Growth inhibition of human A549 cells at 10 nM after 96 hrs by MTT assay; assay type: functional; design: scale not given: the % may be the effect or the level left
MDA-MB-231 [1] = assay: Growth inhibition of human MDA-MB-231 cells at 1 nM after 96 hrs by MTT assay; assay type: functional; design: scale not given: the % may be the effect or the level left
HOP-92 = assay: Growth inhibition of human HOP92 cells at 1 uM after 96 hrs by MTT assay; assay type: functional; design: scale not given: the % may be the effect or the level left
HL-60(TB) [2] = assay: Growth inhibition of human HL-60(TB) cells at 1 uM after 96 hrs by MTT assay; assay type: functional; design: scale not given: the % may be the effect or the level left
SW-620 = assay: Growth inhibition of human SW620 cells at 100 nM after 96 hrs by MTT assay; assay type: functional; design: scale not given: the % may be the effect or the level left
SK-MEL-5 = assay: Growth inhibition of human SK-MEL-5 cells at 1 uM after 96 hrs by MTT assay; assay type: functional; design: scale not given: the % may be the effect or the level left
SK-OV-3 = assay: Growth inhibition of human SKOV3 cells at 1 uM after 96 hrs by MTT assay; assay type: functional; design: scale not given: the % may be the effect or the level left
HL-60(TB) [3] = assay: Growth inhibition of human HL-60(TB) cells at 1 nM after 96 hrs by MTT assay; assay type: functional; design: scale not given: the % may be the effect or the level left
HCC 2998 [4] = assay: Growth inhibition of human HCC2998 cells at 10 nM after 96 hrs by MTT assay; assay type: functional; design: scale not given: the % may be the effect or the level left
EKVX [5] = assay: Growth inhibition of human EKVX cells at 1 nM after 96 hrs by MTT assay; assay type: functional; design: scale not given: the % may be the effect or the level left
SNB-75 = assay: Growth inhibition of human SNB75 cells at 100 nM after 96 hrs by MTT assay; assay type: functional; design: scale not given: the % may be the effect or the level left
M14 = assay: Growth inhibition of human M14 cells at 10 uM after 96 hrs by MTT assay; assay type: functional; design: scale not given: the % may be the effect or the level left
MDA-MB-231 [6] = assay: Growth inhibition of human MDA-MB-231 cells at 10 nM after 96 hrs by MTT assay; assay type: functional; design: scale not given: the % may be the effect or the level left
NCI-H522 [7] = assay: Growth inhibition of human NCI-H522 cells at 10 nM after 96 hrs by MTT assay; assay type: functional; design: scale not given: the % may be the effect or the level left
UACC-62 = assay: Growth inhibition of human UACC62 cells after 96 hrs by MTT assay; assay type: functional; conditions: UACC-62, 96 h
In short: (§1)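 Tested in the NCI 60-cell-line panel in five-dose format; GI50 and LC50 values reported for each cell line.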

NCI-H460 = assay: Growth inhibition of human NCI-H460 cells at 1 nM after 96 hrs by MTT assay; assay type: functional; design: scale not given: the % may be the effect or the level left
OVCAR-8 = assay: Growth inhibition of human OVCAR8 cells at 10 uM after 96 hrs by MTT assay; assay type: functional; design: scale not given: the % may be the effect or the level left
MOLT-4 [8] = assay: Growth inhibition of human MOLT4 cells at 10 nM after 96 hrs by MTT assay; assay type: functional; design: scale not given: the % may be the effect or the level left
[9] = Growth inhibition of human RPMI8266 cells at 1 nM after 96 hrs by MTT assay; assay type: functional; design: scale not given: the % may be the effect or the level left
OVCAR-3 = assay: Growth inhibition of human OVCAR-3 cells at 10 uM after 96 hrs by MTT assay; assay type: functional; design: scale not given: the % may be the effect or the level left
EKVX [10] = assay: Growth inhibition of human EKVX cells at 1 uM after 96 hrs by MTT assay; assay type: functional; design: scale not given: the % may be the effect or the level left
MDA-MB-468 = assay: Growth inhibition of human MDA-MB-468 cells at 10 uM after 96 hrs by MTT assay; assay type: functional; design: scale not given: the % may be the effect or the level left
KM12 = assay: Growth inhibition of human KM12 cells at 1 nM after 96 hrs by MTT assay; assay type: functional; design: scale not given: the % may be the effect or the level left
NCI-H322M [11] = assay: Growth inhibition of human NCI-H322M cells at 100 nM after 96 hrs by MTT assay; assay type: functional; design: scale not given: the % may be the effect or the level left
ACHN = assay: Growth inhibition of human ACHN cells at 1 uM after 96 hrs by MTT assay; assay type: functional; design: scale not given: the % may be the effect or the level left
NCI-H226 = assay: Growth inhibition of human NCI-H226 cells at 1 uM after 96 hrs by MTT assay; assay type: functional; design: scale not given: the % may be the effect or the level left
786-0 [12] = assay: Growth inhibition of human 786-0 cells at 1 uM after 96 hrs by MTT assay; assay type: functional; design: scale not given: the % may be the effect or the level left
LOX IMVI [13] = assay: Growth inhibition of human LOXIMVI cells at 1 uM after 96 hrs by MTT assay; assay type: functional; design: scale not given: the % may be the effect or the level left
SF-295 = assay: Growth inhibition of human SF295 cells at 100 nM after 96 hrs by MTT assay; assay type: functional; design: scale not given: the % may be the effect or the level left
SF-268 = assay: Growth inhibition of human SF268 cells at 1 uM after 96 hrs by MTT assay; assay type: functional; design: scale not given: the % may be the effect or the level left
SN12C = assay: Growth inhibition of human SN12C cells at 1 uM after 96 hrs by MTT assay; assay type: functional; design: scale not given: the % may be the effect or the level left
HCT-116 = assay: Growth inhibition of human HCT116 cells at 1 uM after 96 hrs by MTT assay; assay type: functional; design: scale not given: the % may be the effect or the level left
[14] = Antitumor activity against human KB3 cells after 96 hrs by MTT assay; assay type: functional, cell-based; conditions: KB3, 96 h
In short: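 Human KB-3 carcinoma cells exposed to increasing compound concentrations; viability read by MTT colorimetric assay after 96 h. Values are means of triplicate assays, expressed relative to untreated controls.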

LOX IMVI [15] = assay: Growth inhibition of human LOXIMVI cells at 100 nM after 96 hrs by MTT assay; assay type: functional; design: scale not given: the % may be the effect or the level left
EKVX [16] = assay: Growth inhibition of human EKVX cells at 10 uM after 96 hrs by MTT assay; assay type: functional; design: scale not given: the % may be the effect or the level left
BT-549 [17] = assay: Growth inhibition of human BT549 cells at 1 uM after 96 hrs by MTT assay; assay type: functional; design: scale not given: the % may be the effect or the level left
PC-3 = assay: Growth inhibition of human PC3 cells at 1 uM after 96 hrs by MTT assay; assay type: functional; design: scale not given: the % may be the effect or the level left
NCI-H322M [18] = assay: Growth inhibition of human NCI-H322M cells at 10 nM after 96 hrs by MTT assay; assay type: functional; design: scale not given: the % may be the effect or the level left
NCI-H522 [19] = assay: Growth inhibition of human NCI-H522 cells at 1 nM after 96 hrs by MTT assay; assay type: functional; design: scale not given: the % may be the effect or the level left
MOLT-4 [20] = assay: Growth inhibition of human MOLT4 cells at 100 nM after 96 hrs by MTT assay; assay type: functional; design: scale not given: the % may be the effect or the level left
BT-549 [21] = assay: Growth inhibition of human BT549 cells at 10 nM after 96 hrs by MTT assay; assay type: functional; design: scale not given: the % may be the effect or the level left
MOLT-4 [22] = assay: Growth inhibition of human MOLT4 cells at 1 uM after 96 hrs by MTT assay; assay type: functional; design: scale not given: the % may be the effect or the level left
HCC 2998 [23] = assay: Growth inhibition of human HCC2998 cells at 100 nM after 96 hrs by MTT assay; assay type: functional; design: scale not given: the % may be the effect or the level left
U-251 = assay: Growth inhibition of human U251 cells after 96 hrs by MTT assay; assay type: functional; conditions: U-251, 96 h; in short: as §1
SK-MEL-28 = assay: Growth inhibition of human SK-MEL-28 cells at 10 uM after 96 hrs by MTT assay; assay type: functional; design: scale not given: the % may be the effect or the level left
786-0 [24] = assay: Growth inhibition of human 786-0 cells at 1 nM after 96 hrs by MTT assay; assay type: functional; design: scale not given: the % may be the effect or the level left
CCRF-CEM = assay: Growth inhibition of human CCRF-CEM cells at 10 uM after 96 hrs by MTT assay; assay type: functional; design: scale not given: the % may be the effect or the level left
[25] = read-out: LC50 (the source's name)
[26] = read-out: Log10GI50 (converted)
[27] = read-out: Log10LC50 (converted)

`C=C(C)[C@H]1CC=C(C)C2=CO[C@@H](c3ccccc3F)[C@@H]21` gave an Activity (OVCAR-4) of 86%, an Activity (A549) of 89% and an Activity (MDA-MB-231 [1]) of 101%. The Activity (HOP-92) was -14%, the Activity (HL-60(TB) [2]) was -40% and the Activity (SW-620) was 101%. It also gave an Activity (SK-MEL-5) of 21%, an Activity (SK-OV-3) of 59% and an Activity (HL-60(TB) [3]) of 104%. It also gave an Activity (HCC 2998 [4]) of 89%, an Activity (EKVX [5]) of 98% and an Activity (SNB-75) of 84%. It also gave an Activity (M14) of 102.54%, an Activity (MDA-MB-231 [6]) of 89% and an Activity (NCI-H522 [7]) of 77%. It also gave a GI50 (UACC-62; read-out: GI50) of 3.31 µM, a CC50 (UACC-62; [25]) of 51.5 µM and a GI50 (UACC-62; [26]) of 3.31 µM. It also gave a CC50 (UACC-62; [27]) of 51.3 µM, a TGI (UACC-62; read-out: Log10TGI (converted)) of 18.2 µM and a TGI (UACC-62; read-out: TGI) of 18.3 µM. For the same compound, the Activity (NCI-H460) was 97%, the Activity (OVCAR-8) was 94.8% and the Activity (MOLT-4 [8]) was 100%. It also gave an Activity [9] of 78%, an Activity (OVCAR-3) of 115.72% and an Activity (EKVX [10]) of 23%. For the same compound, the Activity (MDA-MB-468) was 102.71%, the Activity (KM12) was 95% and the Activity (NCI-H322M [11]) was 79%. The Activity (ACHN) was 39%, the Activity (NCI-H226) was 32% and the Activity (786-0 [12]) was 48%. For the same compound, the Activity (LOX IMVI [13]) was 33%, the Activity (SF-295) was 88% and the Activity (SF-268) was 43%. The Activity (SN12C) was 44%, the Activity (HCT-116) was 15% and the IC50 [14] was 1 µM. The Activity (LOX IMVI [15]) was 79%, the Activity (EKVX [16]) was 102.28% and the Activity (BT-549 [17]) was -6%. It also gave an Activity (PC-3) of 20%, an Activity (NCI-H322M [18]) of 84% and an Activity (NCI-H522 [19]) of 82%. For the same compound, the Activity (MOLT-4 [20]) was 81%, the Activity (BT-549 [21]) was 84% and the Activity (MOLT-4 [22]) was -15%. The Activity (HCC 2998 [23]) was 97%, the GI50 (U-251; read-out: GI50) was 3.06 µM and the CC50 (U-251; [25]) was 37.7 µM. The GI50 (U-251; [26]) was 3.09 µM, the CC50 (U-251; [27]) was 38 µM and the TGI (U-251; read-out: Log10TGI (converted)) was 14.1 µM. For the same compound, the TGI (U-251; read-out: TGI) was 14.2 µM, the Activity (SK-MEL-28) was 110.2% and the Activity (786-0 [24]) was 99%. It also gave an Activity (CCRF-CEM) of 68.96%.
